Results from ChEMBL document CHEMBL5260840 (J Med Chem, 2019).
pIC50: −log10 of the molar value. Active and inactive are the calls of the source. The calls are words filed in the database; no cut-off is given here.

Key:
[1] = target: T1, von Hippel-Lindau disease tumor suppressor/Bromodomain-containing protein 9 (Homo sapiens) (UniProt Q9H8M2+P40337); experiment: PROTAC activity at VHL/BRD9 in human Ri-1 cells assessed as remaining BRD9 protein level at 10000 nM incubated for 2 hrs by Western blot analysis relative to control; type: cell-based
T1 sequence (P40337 whole entry, looked up): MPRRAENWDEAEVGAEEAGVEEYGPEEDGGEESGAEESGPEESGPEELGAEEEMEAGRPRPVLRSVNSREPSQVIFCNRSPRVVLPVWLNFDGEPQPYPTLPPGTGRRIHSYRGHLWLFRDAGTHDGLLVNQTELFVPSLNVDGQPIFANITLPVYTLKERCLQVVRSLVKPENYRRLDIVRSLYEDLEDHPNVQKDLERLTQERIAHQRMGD
T1 sequence (Q9H8M2 whole entry, looked up): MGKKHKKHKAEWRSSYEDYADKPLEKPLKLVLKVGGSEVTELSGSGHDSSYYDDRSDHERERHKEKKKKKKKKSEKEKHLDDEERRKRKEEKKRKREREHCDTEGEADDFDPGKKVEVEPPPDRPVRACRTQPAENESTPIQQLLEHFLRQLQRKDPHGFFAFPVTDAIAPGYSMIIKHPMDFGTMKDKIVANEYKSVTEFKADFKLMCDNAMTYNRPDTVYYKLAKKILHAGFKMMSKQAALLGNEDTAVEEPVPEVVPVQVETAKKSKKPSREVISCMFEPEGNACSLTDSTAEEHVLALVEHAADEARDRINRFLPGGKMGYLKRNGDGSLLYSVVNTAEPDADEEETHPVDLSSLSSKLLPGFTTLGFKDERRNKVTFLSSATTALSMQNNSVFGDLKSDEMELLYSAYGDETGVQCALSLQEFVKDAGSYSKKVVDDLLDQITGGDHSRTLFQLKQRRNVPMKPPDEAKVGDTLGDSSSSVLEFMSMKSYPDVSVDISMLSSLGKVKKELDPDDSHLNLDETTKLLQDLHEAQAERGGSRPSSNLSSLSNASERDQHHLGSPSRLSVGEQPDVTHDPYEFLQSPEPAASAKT
In short: (§1)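 Ri-1 cells exposed to compound for the stated time before harvest; BRD9, BRD7 and β-actin measured by Western blot, band intensities quantified and set against DMSO-treated control.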

[2] = target: T2, von Hippel-Lindau disease tumor suppressor/Bromodomain-containing protein 7 (Homo sapiens) (UniProt Q9NPI1+P40337); experiment: PROTAC activity at VHL/BRD7 in human Ri-1 cells assessed as remaining BRD7 protein level at 100 nM incubated for 8 hrs by Western blot analysis relative to control; type: cell-based; in short: as §1
T2 sequence (P40337 whole entry, looked up): as the sequence (P40337 whole entry, looked up) above
T2 sequence (Q9NPI1 whole entry, looked up): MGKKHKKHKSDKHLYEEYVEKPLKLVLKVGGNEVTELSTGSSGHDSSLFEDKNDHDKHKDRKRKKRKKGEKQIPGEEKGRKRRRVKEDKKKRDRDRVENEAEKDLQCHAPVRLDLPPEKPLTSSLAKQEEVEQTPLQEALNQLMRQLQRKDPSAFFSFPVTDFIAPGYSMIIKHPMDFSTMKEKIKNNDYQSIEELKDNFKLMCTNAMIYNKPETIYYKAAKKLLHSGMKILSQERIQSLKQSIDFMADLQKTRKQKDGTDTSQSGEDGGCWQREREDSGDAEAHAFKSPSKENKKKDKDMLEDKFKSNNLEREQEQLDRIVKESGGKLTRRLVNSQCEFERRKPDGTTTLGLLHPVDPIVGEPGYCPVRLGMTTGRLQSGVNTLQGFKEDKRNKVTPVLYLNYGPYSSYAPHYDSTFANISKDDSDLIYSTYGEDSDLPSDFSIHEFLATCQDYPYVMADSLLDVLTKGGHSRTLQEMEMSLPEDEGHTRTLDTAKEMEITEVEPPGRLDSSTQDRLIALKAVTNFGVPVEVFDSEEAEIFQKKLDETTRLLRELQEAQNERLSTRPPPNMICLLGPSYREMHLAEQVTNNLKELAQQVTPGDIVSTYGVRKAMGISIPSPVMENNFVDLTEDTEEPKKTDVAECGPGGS

[3] = target: T1, von Hippel-Lindau disease tumor suppressor/Bromodomain-containing protein 9 (Homo sapiens); experiment: PROTAC activity at VHL/BRD9 in human Ri-1 cells assessed as maximal degradation by Western blot analysis relative to control; type: cell-based; in short: as §1
[4] = target: T2, von Hippel-Lindau disease tumor suppressor/Bromodomain-containing protein 7 (Homo sapiens); experiment: PROTAC activity at VHL/BRD7 in human Ri-1 cells assessed as remaining BRD7 protein level at 10 nM incubated for 24 hrs by Western blot analysis relative to control; type: cell-based
[5] = target: T1, von Hippel-Lindau disease tumor suppressor/Bromodomain-containing protein 9 (Homo sapiens); experiment: PROTAC activity at VHL/BRD9 in human Ri-1 cells assessed as remaining BRD9 protein level at 1 uM incubated for 8 hrs by Western blot analysis relative to control; type: cell-based; in short: as §1
[6] = target: T1, von Hippel-Lindau disease tumor suppressor/Bromodomain-containing protein 9 (Homo sapiens); experiment: PROTAC activity at VHL/BRD9 in human Ri-1 cells assessed as BRD9 protein degradation in the presence of MG132 by Western blot analysis; type: cell-based; in short: as §1
[7] = target: T1, von Hippel-Lindau disease tumor suppressor/Bromodomain-containing protein 9 (Homo sapiens); experiment: PROTAC activity at VHL/BRD9 in human Ri-1 cells assessed as BRD9 protein degradation at 100 nM pre-incubated for 30 mins with VH298 followed by compound addition and measured after 4 hrs by Western blot analysis; type: cell-based
[8] = target: T2, von Hippel-Lindau disease tumor suppressor/Bromodomain-containing protein 7 (Homo sapiens); experiment: PROTAC activity at VHL/BRD7 in human Ri-1 cells assessed as remaining BRD7 protein level at 100 nM incubated for 24 hrs by Western blot analysis relative to control; type: cell-based; in short: as §1
[9] = target: T1, von Hippel-Lindau disease tumor suppressor/Bromodomain-containing protein 9 (Homo sapiens); experiment: PROTAC activity at VHL/BRD9 in human Ri-1 cells assessed as remaining BRD9 protein level at 100 nM incubated for 48 hrs by Western blot analysis relative to control; type: cell-based; in short: as §1
[10] = target: T1, von Hippel-Lindau disease tumor suppressor/Bromodomain-containing protein 9 (Homo sapiens); experiment: PROTAC activity at VHL/BRD9 in human Ri-1 cells assessed as remaining BRD9 protein level at 10 nM incubated for 2 hrs by Western blot analysis relative to control; type: cell-based; in short: as §1
[11] = target: T1, von Hippel-Lindau disease tumor suppressor/Bromodomain-containing protein 9 (Homo sapiens); experiment: PROTAC activity at VHL/BRD9 in human Ri-1 cells assessed as remaining BRD9 protein level at 100 nM incubated for 8 hrs by Western blot analysis relative to control; type: cell-based; in short: as §1
[12] = Stability in mouse plasma at 10 uM measured upto 180 mins by UPLC-MS/MS analysis; type: ADME, cell-free; settings: 3 h
[13] = target: T1, von Hippel-Lindau disease tumor suppressor/Bromodomain-containing protein 9 (Homo sapiens); experiment: PROTAC activity at VHL/BRD9 in human Ri-1 cells assessed as remaining BRD9 protein level at 10 nM incubated for 1 hrs by Western blot analysis relative to control; type: cell-based; in short: as §1
[14] = target: T1, von Hippel-Lindau disease tumor suppressor/Bromodomain-containing protein 9 (Homo sapiens); experiment: PROTAC activity at VHL/BRD9 in human Ri-1 cells assessed as remaining BRD9 protein level at 100 nM incubated for 30 mins by Western blot analysis relative to control; type: cell-based; in short: as §1
[15] = target: T2, von Hippel-Lindau disease tumor suppressor/Bromodomain-containing protein 7 (Homo sapiens); experiment: PROTAC activity at VHL/BRD7 in human Ri-1 cells assessed as remaining BRD7 protein level at 1 nM incubated for 2 hrs by Western blot analysis relative to control; type: cell-based
[16] = target: T2, von Hippel-Lindau disease tumor suppressor/Bromodomain-containing protein 7 (Homo sapiens); experiment: PROTAC activity at VHL/BRD7 in human Ri-1 cells assessed as remaining BRD7 protein level at 100 nM incubated for 2 hrs by Western blot analysis relative to control; type: cell-based; in short: as §1
[17] = target: T1, von Hippel-Lindau disease tumor suppressor/Bromodomain-containing protein 9 (Homo sapiens); experiment: PROTAC activity at VHL/BRD9 in human Ri-1 cells assessed as remaining BRD9 protein level at 100 nM incubated for 4 hrs by Western blot analysis relative to control; type: cell-based; in short: as §1
[18] = Stability in CD-1 mouse liver microsomes at 0.5 uM measured upto 30 mins in the presence of NADPH; type: ADME, Microsome; settings: 0.5 h
[19] = target: T1, von Hippel-Lindau disease tumor suppressor/Bromodomain-containing protein 9 (Homo sapiens); experiment: PROTAC activity at VHL/BRD9 in human Ri-1 cells assessed as remaining BRD9 protein level at 10 nM incubated for 8 hrs by Western blot analysis relative to control; type: cell-based; in short: as §1
[20] = target: T2, von Hippel-Lindau disease tumor suppressor/Bromodomain-containing protein 7 (Homo sapiens); experiment: PROTAC activity at VHL/BRD7 in human Ri-1 cells assessed as remaining BRD7 protein level at 1 uM incubated for 8 hrs by Western blot analysis relative to control; type: cell-based
[21] = Stability in human liver microsomes at 0.5 uM measured upto 30 mins in the presence of NADPH; type: ADME, Microsome; settings: 0.5 h
[22] = target: T2, von Hippel-Lindau disease tumor suppressor/Bromodomain-containing protein 7 (Homo sapiens); experiment: PROTAC activity at VHL/BRD7 in human Ri-1 cells assessed as remaining BRD7 protein level at 10 nM incubated for 1 hrs by Western blot analysis relative to control; type: cell-based
[23] = target: T1, von Hippel-Lindau disease tumor suppressor/Bromodomain-containing protein 9 (Homo sapiens); experiment: PROTAC activity at VHL/BRD9 in human Ri-1 cells assessed as remaining BRD9 protein level at 1 uM incubated for 2 hrs by Western blot analysis relative to control; type: cell-based; in short: as §1
[24] = target: T1, von Hippel-Lindau disease tumor suppressor/Bromodomain-containing protein 9 (Homo sapiens); experiment: PROTAC activity at VHL/BRD9 in human Ri-1 cells assessed as remaining BRD9 protein level at 100 nM incubated for 2 hrs by Western blot analysis relative to control; type: cell-based; in short: as §1
[25] = target: T2, von Hippel-Lindau disease tumor suppressor/Bromodomain-containing protein 7 (Homo sapiens); experiment: PROTAC activity at VHL/BRD7 in human Ri-1 cells assessed as remaining BRD7 protein level at 10 nM incubated for 30 mins by Western blot analysis relative to control; type: cell-based
[26] = target: T2, von Hippel-Lindau disease tumor suppressor/Bromodomain-containing protein 7 (Homo sapiens); experiment: PROTAC activity at VHL/BRD7 in human Ri-1 cells assessed as remaining BRD7 protein level at 0.1 nM incubated for 8 hrs by Western blot analysis relative to control; type: cell-based
[27] = target: T2, von Hippel-Lindau disease tumor suppressor/Bromodomain-containing protein 7 (Homo sapiens); experiment: PROTAC activity at VHL/BRD7 in human HeLa cells assessed as remaining BRD7 protein level at 1 uM incubated for 4 hrs by Western blot analysis relative to control; type: cell-based
[28] = target: T2, von Hippel-Lindau disease tumor suppressor/Bromodomain-containing protein 7 (Homo sapiens); experiment: PROTAC activity at VHL/BRD7 in human Ri-1 cells assessed as remaining BRD7 protein level at 100 nM incubated for 30 mins by Western blot analysis relative to control; type: cell-based; in short: as §1
[29] = target: T2, von Hippel-Lindau disease tumor suppressor/Bromodomain-containing protein 7 (Homo sapiens); experiment: PROTAC activity at VHL/BRD7 in human Ri-1 cells assessed as remaining BRD7 protein level at 1 uM incubated for 2 hrs by Western blot analysis relative to control; type: cell-based
EOL1 = experiment: Antiproliferative activity against human EOL1 cells assessed as inhibition of cell growth incubated for 7 days by CellTiterGlo assay; type: functional, cell-based; settings: EOL1, 168 h
[30] = target: T1, von Hippel-Lindau disease tumor suppressor/Bromodomain-containing protein 9 (Homo sapiens); experiment: PROTAC activity at VHL/BRD9 in human Ri-1 cells assessed as BRD9 protein degradation in the presence of MLN4924 by Western blot analysis; type: cell-based; in short: as §1

What does the source list for COc1cc(-c2cn(C)c(=O)c3cnccc23)cc(OC)c1CN1CCN(CCCCCOc2cc(-c3scnc3C)ccc2CNC(=O)[C@@H]2C[C@@H](O)CN2C(=O)[C@@H](NC(=O)C2(F)CC2)C(C)(C)C)CC1?
Activity [1]: 89%; Activity [2]: 5%; Emax [3]: > 90%; Activity [4]: 38%; Activity [5]: 16%; Activity [6]: inactive; Activity [7]: inactive; Activity [8]: 4%; Activity [9]: 2%; Activity [10]: 35%; Activity [11]: 2%; Stability [12]: Stable; Activity [13]: 64%; Activity [14]: 48%; Activity [15]: 92%; Activity [16]: 8%; Activity [17]: 10%; Stability [18]: Stable; Activity [19]: 14%; Activity [20]: 5%; Stability [21]: Stable; Activity [22]: 70%; Activity [23]: 52%; Activity [24]: 21%; Activity [25]: 70%; Activity [26]: 109%; Activity [27]: 10%; Activity [28]: 40%; Activity [29]: 10%; pIC50 (EOL1): 8.47; Activity [30]: inactive
